The target in test [1] is Signal transducer and activator of transcription 3 (Homo sapiens, UniProt P40763). In words: Inhibition of STAT3 phosphorylation at Tyr705 residue in human HCC70 cells after 3 hrs by Western blotting analysis. Type of test: cell-based. The note with it: dose 0.3-3 µM. Background: In western blotting, separated proteins are transferred to a membrane and probed.
For another test, the system named is MDA-MB-231. Briefly: Effect on total STAT5 level in human MDA-MB-231 cells at 0.3 to 3 uM after 3 hrs by Western blotting analysis. The note with it: dose 0.3-3 µM. In kind it is functional, cell-based. In a few lines:
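Breast cancer cells were treated with vehicle (0.1% DMSO) or compound, then lysed in RIPA with PMSF and phosphatase inhibitors. 20–50 μg protein was run on 8 or 12% SDS-PAGE, blotted to PVDF, blocked in 5% BSA, probed with primary antibodies overnight at 4 °C, then HRP secondaries, with ECL detection.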

Active and inactive are the calls of the source. The rule behind the calls is not given here.

Sequence of Signal transducer and activator of transcription 3 (P40763 whole entry): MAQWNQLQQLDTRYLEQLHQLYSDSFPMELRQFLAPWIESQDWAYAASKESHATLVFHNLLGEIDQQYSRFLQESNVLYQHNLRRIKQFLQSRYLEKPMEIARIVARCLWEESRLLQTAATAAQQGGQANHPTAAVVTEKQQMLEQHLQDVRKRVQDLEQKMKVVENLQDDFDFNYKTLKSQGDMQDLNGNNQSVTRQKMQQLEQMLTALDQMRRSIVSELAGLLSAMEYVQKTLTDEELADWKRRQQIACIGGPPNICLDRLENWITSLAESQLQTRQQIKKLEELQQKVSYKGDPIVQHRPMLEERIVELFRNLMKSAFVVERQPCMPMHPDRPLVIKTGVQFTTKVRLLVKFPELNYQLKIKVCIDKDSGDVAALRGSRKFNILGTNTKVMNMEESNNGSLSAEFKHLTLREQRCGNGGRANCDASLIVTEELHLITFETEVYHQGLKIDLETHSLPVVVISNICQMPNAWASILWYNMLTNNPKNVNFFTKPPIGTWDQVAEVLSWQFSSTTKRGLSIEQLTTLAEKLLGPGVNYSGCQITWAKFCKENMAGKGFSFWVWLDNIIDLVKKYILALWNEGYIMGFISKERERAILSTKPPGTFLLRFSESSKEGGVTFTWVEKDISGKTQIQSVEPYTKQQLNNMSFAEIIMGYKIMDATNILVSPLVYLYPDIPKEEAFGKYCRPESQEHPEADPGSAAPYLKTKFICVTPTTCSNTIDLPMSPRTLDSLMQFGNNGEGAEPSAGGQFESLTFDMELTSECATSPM

As to `O=C(Cc1c(-c2ccccc2)nc2ccccn12)Nc1ccc2c(c1)S(=O)(=O)C=C2`, the inhibition entry in test [1] is “Dose-Dependent Effect”. Also, the result in the test on MDA-MB-231 was inactive.

Source of the values: ChEMBL document CHEMBL4825680, “Structure-based discovery of potent and selective small-molecule inhibitors targeting signal transducer and activator of transcription 3 (STAT3)” (Eur J Med Chem, 2021).
